# SR-BI DiI-HDL act – SR-BI HDL lipid transfer activation; 320,000 tested, 0.096% active; CHO ldlA[mSR-BI] cells, DiI-HDL uptake fluorescence, 3 h; 100 = double the neutral-control signal; activation, % at 12.5 µM; AID 504775;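 active means mean replicate activation of at least 60% and every replicate at or above 60%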
#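 Material: SR-BI-overexpressing, LDLR-lacking CHO cells; schedule: compound exposure 3 h, 37 °C; reagent: DiI-labelled HDL at 10 µg/mL final; technique: bottom-read fluorescence, 550/595 nm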
# SR-BI DiI inh – inhibitors of mouse SR-BI mediated HDL lipid uptake. Q61009. ldlA[mSR-BI] CHO cells, DiI-HDL uptake fluorescence, 3 h. inhibition, % at 12.5 µM. 320,000 tested, 0.96% active. AID 488896;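 active means mean replicate inhibition of at least 70% and a set share of replicates each scoring 70 or more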
# CAL PDZ FP-1 – CAL PDZ (human) peptide binding inhibition. Q9HD26. purified CAL PDZ, TMR-peptide fluorescence polarization, 1 h. 300,000 tested, 0.92% active. inhibition, % at 24.9 µM;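 active means mean inhibition of at least 30% with at least half of replicates also reaching 30%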
# CAL PDZ FP-2 – inhibitors of human CAL PDZ peptide binding; Q9HD26; purified CAL PDZ, TMR-peptide fluorescence polarization, 1 h; inhibition, % at 20 µM; 330,000 tested, 0.02% active;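 active means highest replicate inhibition of at least 40%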
#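 Assay system – tagged CAL PDZ protein CerCALP, purified · Timing – 1 h at RT · Compound – single point, 20 µM · Measured by – fluorescence polarization from S- and P-plane intensities, G-factor corrected · Evaluation – inhibition from polarization loss · Probe or stimulus – TMR reporter peptide T*-PRC34 · Buffer or medium – pH 7.4 phosphate-saline buffer, reducing agent, detergent, IgG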
# dFosB act-1 – activators of mouse delta FosB homodimer; P13346; purified delta FosB, TAMRA-CDK5 oligo fluorescence polarization; percent of positive-control signal above neutral wells; activation, % at 25 µM; 340,000 tested, 0.99% active; AID 493131;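 active means mean activation above about 17%, with every replicate also reaching it, limit read from the data, passing the limit was not always enough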
# Target sequence (P13346 whole entry, looked up): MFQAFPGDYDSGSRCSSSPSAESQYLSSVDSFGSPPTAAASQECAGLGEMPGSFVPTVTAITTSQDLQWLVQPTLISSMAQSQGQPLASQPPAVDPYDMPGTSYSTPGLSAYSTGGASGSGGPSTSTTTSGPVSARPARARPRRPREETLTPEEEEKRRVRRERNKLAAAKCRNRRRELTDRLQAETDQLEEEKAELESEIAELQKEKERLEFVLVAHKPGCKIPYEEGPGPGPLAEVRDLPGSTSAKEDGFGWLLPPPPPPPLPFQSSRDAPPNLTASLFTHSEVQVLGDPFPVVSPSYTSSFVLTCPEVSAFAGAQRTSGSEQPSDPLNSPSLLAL
# DiI quench – counter-screen for SR-BI lipid transfer inhibitors: DiI fluorescence quenchers. shares compounds with SR-BI DiI inh. cell-free DiI-HDL fluorescence quenching, 30 min. 470 tested, 20% active. AID 540326. AC50, µM (titrated, usually from 35 µM);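 active means quenching, a falling signal, with AC50 below a set limit tied to the top valid dose, actives reach about 32 µM in these data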
# dFosB act-2 – enhances mouse delta FosB homodimer binding to DNA; shares compounds with dFosB act-1; purified delta FosB, TAMRA-CDK5 oligo fluorescence polarization; normalised: neutral wells 0, positive control 100; activation, % at 24.9 µM; 2,400 tested, under 10 active;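 active means highest replicate activation at or above 34% and every replicate reaching that threshold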;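 further: higher polarization means more probe DNA bound by delta FosB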
# A number is an active result; - = inactive; . = no result shown. Most compounds without a hit are left out; they make up all but 2.8% or so of the library.
SMILES,SR-BI DiI-HDL act,SR-BI DiI inh,CAL PDZ FP-1,CAL PDZ FP-2,dFosB act-1,dFosB act-2,others
COc1ccc([C@H]2/C=C\CN(S(=O)(=O)c3ccc(C)cc3)[C@@H](C)C(=O)N2Cc2ccc(F)cc2)cc1,-,-,-,-,-,.,DiI quench=-
CCOc1ccc(S(=O)(=O)N2CCN=C2c2ccccc2)cc1,-,-,-,-,-,.,
CC(=O)c1cccc(NS(=O)(=O)N2CCOCC2)c1,-,-,.,-,-,.,
CC[C@]12c3[nH]c4cc(-c5ccco5)ccc4c3CCN1C(=O)[C@@H](CC(=O)NCc1ccc(OC)c(OC)c1)C[C@@H]2C(=O)N1CCN(C(=O)c2ccco2)CC1,-,74.8,-,-,-,.,DiI quench=-
COc1ccc([C@H]2/C=C\CN(S(=O)(=O)c3cccc4cccnc34)[C@@H](C)C(=O)N2Cc2ccc(F)cc2)cc1,-,-,-,-,-,.,DiI quench=-
CN(C)CCN(C(=O)c1ccc(Br)s1)c1nc2cc3c(cc2s1)OCCO3,-,-,-,-,18.6,-,
Cc1ccc(C)c(NC(=O)CN2C(=O)NC(CCc3ccccc3)C2=O)c1 (stereo not drawn),-,-,-,-,34,-,
O=C(NC1CCCCC1)C(c1ccc2ncccc2c1)N(Cc1ccco1)C(=O)c1ccc2c(c1)OCCO2 (stereo not drawn),-,-,-,-,-,.,DiI quench=-
O=C(Nn1c(C2CCCCC2)nc2ccccc2c1=O)c1ccc([N+](=O)[O-])cc1Cl,-,-,-,-,43,-,
CC(C)n1ncc2c(C(=O)Nc3ccc(S(C)(=O)=O)cc3)cc(C3CC3)nc21,-,-,-,-,-,.,
Cc1ccnc(NC(c2cccnc2)c2ccc3cccnc3c2O)c1 (stereo not drawn),-,-,-,-,-,.,
COc1ccc2c(c1)Cc1sc(NC(=O)c3ccccc3)nc1-2,-,-,-,-,-,.,
CCCc1cc(=O)oc2cc(OCC(=O)NCCc3c[nH]c4ccc(OC)cc34)ccc12,-,-,-,-,19,-,
CCCCCC(=O)NNC1CC(=O)N(c2cccc(OCC)c2)C1=O (stereo not drawn),-,-,-,-,-,.,
Cc1ccc(C)c(NC(=O)c2ccccc2NS(=O)(=O)c2cc([N+](=O)[O-])ccc2C)c1,-,-,-,-,27,-,
CCOc1ccccc1/C=C/c1onc(C)c1S(=O)(=O)N1CCC(C(=O)NC(C)(C)C)CC1,-,84,-,-,-,.,DiI quench=-
Cc1cccc(/C=N/NC(=O)Cc2ccc(Cl)cc2)c1O,-,-,.,-,-,.,
COC(=O)c1c(NC(=O)Cn2cc([N+](=O)[O-])cn2)sc2c1CCC2,-,-,-,-,27.3,-,
CC(=O)Nc1sc(N/N=C/c2ccccc2)nc1-c1ccc(C)cc1,.,.,-,-,-,.,
Cc1cccc(C)c1NC(=O)CNC(=O)c1cccc(S(=O)(=O)NCc2cccs2)c1,-,-,-,-,24,-,
Cc1c(Cl)cccc1S(=O)(=O)N1CCC(C(=O)NNC(=O)C2CC2)CC1,-,-,-,-,-,.,DiI quench=-
COc1ccc(OCC(=O)Nc2c(C(=O)N3CCC(N4CCCCC4)CC3)oc3ccccc23)cc1,-,-,-,-,-,.,
CCC(C)C(NC(=O)c1ccccc1NC(=O)c1ccco1)C(=O)NC1CCCCC1 (stereo not drawn),-,-,-,-,31,-,
O=[N+]([O-])c1ccccc1C=NNc1ccccc1,.,.,-,-,-,.,
CCNC(=O)CON=C1c2ccccc2-c2ccccc21,-,-,-,-,-,.,
SMILES,SR-BI DiI-HDL act,SR-BI DiI inh,CAL PDZ FP-1,CAL PDZ FP-2,dFosB act-1,dFosB act-2,others
COc1ccc(OC)c(CCNC(=O)c2ccc3c(c2)N(Cc2ccccc2)CCS3)c1,-,76,.,-,-,.,DiI quench=-
Cc1nn(Cc2c(Cl)cccc2Cl)c(C)c1NC(=O)CCCn1nc([N+](=O)[O-])c(Cl)c1C,-,80.1,.,-,-,.,DiI quench=-
COC(=O)CCCn1nc(NC(=O)c2ccco2)cc1C,.,.,-,-,-,.,
COc1ccc(N2CCN(Cc3nc4c(c(=O)n(C)c(=O)n4C)n3CCc3ccccc3)CC2)cc1,-,-,-,-,-,.,
S=C(c1cn(CCOc2ccccc2)c2ccccc12)N1CCCC1,-,-,-,-,-,.,
CCc1ccc(NC(=O)C2CCCN(S(=O)(=O)c3ccc4[nH]c(=O)ccc4c3)C2)cc1 (stereo not drawn),-,104,-,-,29,-,DiI quench=-
C[C@H](CO)N1C[C@H](C)[C@@H](CN(C)S(C)(=O)=O)Oc2ccc(NC(=O)Cn3cnnn3)cc2C1=O,-,-,-,-,-,.,
COc1ccccc1N1CCN(C(=O)c2cc(=O)c3c(C)cc(C)cc3o2)CC1,-,-,-,-,-,.,
CCCCn1c(N)c(N(CC(C)C)C(=O)c2ccc3c(c2)NC(=O)C(C)S3)c(=O)[nH]c1=O (stereo not drawn),-,-,-,-,-,.,
CN(C)CCN(C(=O)c1ccc(N2C(=O)CCC2=O)cc1)c1nc2cc3c(cc2s1)OCO3,-,-,-,-,-,.,
N#CCc1cnc2ccccc2n1,-,-,-,-,-,.,
Cc1ccc2oc(-c3cccc(NC(=O)c4cc(-n5cnnc5)ccc4Cl)c3)nc2c1,-,76,-,-,-,.,DiI quench=-
COc1cccc(/C=N/n2c(-c3n[nH]c4c3CCC4)n[nH]c2=S)c1OC,-,-,-,-,-,.,
CC(=O)c1ccc(OCC(=O)Nc2ccccc2C(=O)NC2CC2)cc1,-,-,-,-,30,-,
CC1CCN(S(=O)(=O)c2ccc3c(c2)N(CC(=O)N(C)Cc2ccco2)C(=O)CO3)CC1,-,-,-,-,-,.,
COc1ccc(C(=O)NNC(=O)C(NC(=O)c2ccccc2NC(=O)c2ccco2)C(C)C)cc1 (stereo not drawn),-,-,-,-,32,-,
CCCCCCOC(=O)CCc1c(C)nc(N)[nH]c1=O,-,-,-,-,-,.,
CCN(c1ccccc1)S(=O)(=O)c1ccc(C(=O)N(CCCN(C)C)c2nc3cc4c(cc3s2)OCO4)cc1,-,-,-,-,29.0,-,
C=CCn1cnc2c(c1=O)c1nc3ccccc3nc1n2/N=C/c1cc(OC)c(OC)c(OC)c1,-,-,-,-,-,.,
C/C(=N\NC(=O)c1nnn(-c2nonc2N)c1CSc1ccc(C)cc1)c1ccco1,-,-,-,-,18,-,
COc1ccc(OCC(O)Cn2c(Nc3cccc(C)c3)nc3c2c(=O)n(C)c(=O)n3C)cc1 (stereo not drawn),-,77,-,-,-,.,DiI quench=-
O=C(Cn1cnc2c(oc3ccccc32)c1=O)NCCc1ccccc1,-,-,-,-,61,-,
O=C(Nc1ccc(-c2nc3ccccc3[nH]2)cc1)c1c(F)c(F)c(F)c(F)c1F,-,-,-,-,29,-,
Cc1cc(OCc2cc(C(=O)N(C)C(C)c3ccccn3)no2)cc(C)c1Cl (stereo not drawn),-,-,-,-,-,.,
